From ChEMBL document CHEMBL4813972, “A grafted peptidomimetic for EGFR heterodimerization inhibition: Implications in NSCLC models” (Eur J Med Chem, 2021)
Activity calls are given as the source filed them. No cut-off for these calls is given here. Starred links: 1 amine or outer side, 2 acyl side, 3 side chain; linkers in the order of their positions; H or OH if unused. Positions of bridges follow the written chain, without caps; N, C: chain ends. Non-standard residues stand in square brackets, D forms with d. Residues, ends and D or L forms follow the SMILES beside them. X1 = N=C(N)NCCC[C@H](N[*:2])C(=O)NC(=O)[C@H](CC(=O)O)NC(=O)[*:1]; βAla(3R-(1-naphthyl)) = O=C(C[C@@H](N[*:1])c1cccc2ccccc12)[*:2]; βAla(3S-(1-naphthyl)) = O=C(C[C@H](N[*:1])c1cccc2ccccc12)[*:2]

Legend:
MCF7 = experiment: Antiproliferative activity against human MCF7 cells with silenced HER2 assessed as cell growth inhibition incubated for 72 hrs by cell titer glo assay; assay type: functional, cell-based; details: MCF7, 72 h
Method in brief: (§1)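 Cells seeded at 1×10^4 per well, left overnight at 37 °C/5% CO2, then exposed to a concentration series of peptide (up to 200, down to 0.01 μM) for 72 h. 1% SDS and 1% DMSO served as controls. Cells were PBS-washed, CellTiter-Glo added and luminescence read. IC50 taken from three independent experiments per cell line.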

MCF-10A = experiment: Cytotoxicity against human MCF-10A cells assessed as cell growth inhibition incubated for 72 hrs by cell titer glo assay; assay type: cell-based; method in brief: as §1
BT-474 = experiment: Antiproliferative activity against human BT-474 cells overexpressing HER2 assessed as cell growth inhibition incubated for 72 hrs by cell titer glo assay; assay type: functional, cell-based; details: BT-474, 72 h
A549 = experiment: Antiproliferative activity against human A549 cells overexpressing HER2 assessed as cell growth inhibition incubated for 72 hrs by cell titer glo assay; assay type: functional, cell-based; details: A549, 72 h; method in brief: as §1
Calu-3 [1] = experiment: Antiproliferative activity against human Calu-3 cells overexpressing HER2 assessed as cell growth inhibition incubated for 72 hrs by cell titer glo assay; assay type: functional, cell-based; details: Calu-3, 72 h
[2] = Toxicity in BALB/c mouse assessed as increase in Ki-67 expression at 5 ug/ml, iv administered on day 0 and 10 and spleenocytes collected on day 13 and incubated for 48 hrs by flow cytometry analysis; assay type: organism-based; details: in vivo, 360 h, dose 5 µg/ml, time 15 day
Method in brief: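 Splenocytes from PBS- or peptide-primed BALB/c mice (6 mg/kg i.v. days 0 and 10; harvested day 13) cultured 48 h with concanavalin A 5 μg/mL. Ki67 in CD3+ cells measured by flow cytometry after viability, surface and intracellular staining.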

Calu-3 [3] = experiment: Antitumor activity in human Calu-3 cells xenografted in Foxn1nu/Foxn1+ mouse assessed as reduction in tumor growth at 6 mg/kg, IT(Intratumoral) administered thrice a week for 21 days in presence of trastu-zumab and measured on day 21 relative to control; assay type: functional, organism-based; details: time 21.0 day
Calu-3 [4] = experiment: Antitumor activity in human Calu-3 cells xenografted in Foxn1nu/Foxn1+ mouse assessed as reduction in tumor growth at 8 mg/kg, IT(Intratumoral) administered thrice a week for 21 days and measured on day 21 relative to control; details: time 21.0 day

Row | IC50 (MCF7) | IC50 (BT-474) | SMILES | also measured
1 | > 30 µM | 7.22 µM | CC[C@H](C)[C@@H]1NC(=O)[C@@H]2CCCN2C(=O)[C@@H]2CCCN2C(=O)NC(=O)[C@H](CC(=O)O)NC(=O)[C@H](Cc2ccccc2)NC(=O)[C@@H]2CSSC[C@H](NC(=O)N[C@H](c3cccc4ccccc34)CC(=O)N[C@@H](CCCNC(=N)N)C(=O)N3CCC[C@H]3C(=O)NCC(=O)N[C@@H](CCCNC(=N)N)C(=O)N[C@H](c3cccc4ccccc34)CC(=O)N2)C(=O)N[C@@H](Cc2ccccc2)C(=O)NC(=O)[C@H](CC(=O)O)NC(=O)[C@H](CO)NC1=O | –
2 | > 100 µM | > 100 µM | NCCCC[C@H](N)C(=O)N[C@@H](CC(=O)N[C@@H](Cc1ccccc1)C(=O)O)c1ccc(-c2ccccc2)cc1 | IC50 (A549): > 100 µM; IC50 (Calu-3 [1]): > 100 µM
3 | > 50 µM | 2.94 µM | CC[C@H](C)[C@H]1C(=O)NC(=O)[C@H](CCCNC(=N)N)NC(=O)C[C@H](c2cccc3ccccc23)NC(=O)N[C@H]2CSSC[C@H](NC(=O)C[C@H](c3cccc4ccccc34)NC(=O)[C@H](CCCNC(=N)N)NC(=O)[C@@H]3CCCN3C(=O)[C@@H]3CCCN13)C(=O)N[C@@H](Cc1ccccc1)C(=O)N1CCC[C@H]1C(=O)N[C@@H](CC(=O)O)C(=O)NC(=O)[C@H](CC(=O)O)NC(=O)[C@H](Cc1ccccc1)NC2=O | –
4 | – | – | CC[C@H](C)[C@@H]1NC(=O)[C@@H]2CSSC[C@H](NC(=O)[C@H](CCCNC(=N)N)NC(=O)CNC(=O)[C@H](CC(=O)O)NC(=O)[C@@H]3CCCN3C(=O)N[C@@H](Cc3ccccc3)C(=O)N2)C(=O)N[C@@H]([C@H](C)O)C(=O)N[C@@H](CCCCN)C(=O)N([C@@H](CO)C(=O)O)C(=O)[C@H]([C@@H](C)CC)NC(=O)[C@@H]2CCCN2C(=O)[C@@H]2CCCN2C1=O | IC50 (A549): > 100 µM; IC50 (Calu-3 [1]): > 100 µM
5 | > 50 µM | 4.16 µM | CC[C@H](C)[C@@H]1NC(=O)[C@H](CO)NC(=O)[C@H](CC(=O)O)NC(=O)[C@H](Cc2ccccc2)NC(=O)[C@@H]2CSSC[C@H](NC(=O)[C@H](Cc3ccccc3)NC(=O)[C@H](CC(=O)O)NC1=O)C(=O)N[C@H](c1cccc3ccccc13)CC(=O)N[C@@H](CCCNC(=N)N)C(=O)NC(=O)[C@H](CC(=O)O)NC(=O)N[C@@H](CCCNC(=N)N)C(=O)N[C@H](c1cccc3ccccc13)CC(=O)N2 (R[βAla(3S-(1-naphthyl))]CFDSIDFC[βAla(3S-(1-naphthyl))]; disulfide 3-10; linker N-C via X1) | –
6 | – | – | Cc1cn(C2C[C@H](N=[N+]=[N-])[C@@H](CO)O2)c(=O)[nH]c1=O (stereo partly specified) | Activity [2]: Toxic
7 | – | – | Cc1ccc(OCC(O)C(C)NC(C)C)c2c1CCC2 (stereo unspecified) | Activity (Calu-3 [3]): Active; Activity (Calu-3 [4]): Active
8 | > 50 µM | 3.65 µM | N=C(N)NCCC[C@@H]1NC(=O)[C@H]2CCCN2C(=O)[C@@H]2CCCN2C(=O)[C@H](CCCNC(=N)N)NC(=O)C[C@H](c2cccc3ccccc23)NC(=O)N[C@H]2CSSC[C@H](NC(=O)C[C@H](c3cccc4ccccc34)NC1=O)C(=O)N[C@@H](Cc1ccccc1)C(=O)N[C@@H](CC(=O)O)C(=O)NC(=O)[C@H](CC(=O)O)NC(=O)[C@H](Cc1ccccc1)NC2=O | –
9 | > 50 µM | 5.23 µM | N=C(N)NCCC[C@@H]1NC(=O)[C@H]2CCCN2C(=O)[C@@H]2CCCN2C(=O)[C@H](CCCNC(=N)N)NC(=O)C[C@H](c2cccc3ccccc23)NC(=O)N[C@H]2CSSC[C@H](NC(=O)C[C@H](c3cccc4ccccc34)NC1=O)C(=O)N[C@@H](Cc1ccccc1)C(=O)NC(=O)[C@H](Cc1ccccc1)NC2=O | –

Row | SMILES | IC50 (MCF7) | IC50 (BT-474) | also measured
10 | N=C(N)NCCC[C@@H]1NC(=O)[C@H]2CCCN2C(=O)[C@@H]2CCCN2C(=O)[C@H](CCCNC(=N)N)NC(=O)C[C@H](c2cccc3ccccc23)NC(=O)[C@H](Cc2ccccc2)NC(=O)[C@H](CC(=O)O)NC(=O)[C@H](CC(=O)O)NC(=O)[C@H](Cc2ccccc2)NC(=O)C[C@H](c2cccc3ccccc23)NC1=O (cyclo(DDF[βAla(3R-(1-naphthyl))]RP[dP]R[βAla(3R-(1-naphthyl))]F)) | > 50 µM | – | IC50 (MCF-10A): 40 µM
